The source of these data is ChEMBL document CHEMBL1121887, “A new nontricyclic antidepressant agent. Synthesis and activity of N-[trans-2-(dimethylamino)cyclopentyl]-N-(3,4-dichlorophenyl)propanamide and related compounds” (1981).

Common to all, as to format: functional
For experiment [1], the species on record is Mus musculus. Kind of experiment: Antidepressant activity using apomorphine potentiation test in mice. The essentials: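 Male CF-1 mice in groups of four got test compound i.p. (50 and 25 mg/kg) in 0.25% aqueous methylcellulose. 1 h later they got apomorphine 10 mg/kg s.c. and were watched 30 min for stereotyped gnawing and licking, each positive. If ≥3 were positive, the test was repeated at 0.3 log lower doses until ≤1 responded. ED50 and 95% CI by Spearman–Karber.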

For experiment [2], the species on record is Mus musculus. Kind of experiment: Antidepressant activity using oxotremorine antagonism test in mice.
For experiment [3], the species on record is Mus musculus. Kind of experiment: Antidepressant activity using yohimbine potentiation test in mice.

As for `CCC(=O)N(c1ccc(OC)cc1)C1CCCCC1N(C)C` (stereo not drawn), the ED50 – broadly, the dose at which the effect has come halfway, by size or by number of responders – in experiment [1] (Mus musculus, read-out: ED50) is greater than 50 mg/kg; in experiment [2] (Mus musculus, read-out: ED50), greater than 50 mg/kg; in experiment [3] (Mus musculus, read-out: ED50) it was greater than 50 mg/kg.

Turning to `C=CC(=O)N(c1ccc(Cl)c(Cl)c1)C1CCCC1N(C)C` (stereo not drawn), the ED50 in experiment [1] (Mus musculus, read-out: ED50) was found to be 5 mg/kg; in experiment [2] (Mus musculus, read-out: ED50), 5 mg/kg; in experiment [3] (Mus musculus, read-out: ED50) it was 2 mg/kg.

Regarding `CCC(=O)N(c1ccc(Cl)c(Cl)c1)C1CCCC1N1CCCC1` (stereo not drawn), the median effective dose (ED50) worked out at 3 mg/kg in experiment [1] (Mus musculus, read-out: ED50); 2 mg/kg in experiment [2] (Mus musculus, read-out: ED50); 0.6 mg/kg in experiment [3] (Mus musculus, read-out: ED50).

As for `CCC(=O)N(c1ccc(C(C)=O)cc1)C1CCCC1N(C)C` (stereo not drawn), the median effective dose (ED50) in experiment [1] (Mus musculus, read-out: ED50) is greater than 50 mg/kg; in experiment [2] (Mus musculus, read-out: ED50) it was 40 mg/kg; in experiment [3] (Mus musculus, read-out: ED50) it was greater than 50 mg/kg.

For the compound `CCC(=O)N(c1ccc(C)cc1)C1CCCC1N(C)C` (stereo in doubt; 45), the median effective dose (ED50) in experiment [1] (Mus musculus, read-out: ED50) came to 10 mg/kg; in experiment [2] (Mus musculus, read-out: ED50) it was 10 mg/kg; in experiment [3] (Mus musculus, read-out: ED50), 30 mg/kg.

Regarding `CC(=O)N(c1ccccc1)C1CCCC1N(C)C` (stereo not drawn), the ED50 in experiment [1] (Mus musculus, read-out: ED50) turned out to be 40 mg/kg; in experiment [2] (Mus musculus, read-out: ED50), 9 mg/kg; in experiment [3] (Mus musculus, read-out: ED50), 7 mg/kg.

Regarding `CCC(=O)N(c1ccc(Cl)cc1)C1CCCC1N(C)C` (stereo not drawn), the ED50 in experiment [1] (Mus musculus, read-out: ED50) was greater than 50 mg/kg; in experiment [2] (Mus musculus, read-out: ED50) it was 0.2 mg/kg; in experiment [3] (Mus musculus, read-out: ED50), 3 mg/kg.

Consider `CCC(=O)N(c1ccc(Cl)c(Cl)c1)C1CCCC1O` (stereo not drawn), for which the ED50 in experiment [1] (Mus musculus, read-out: ED50) was determined as 20 mg/kg; in experiment [2] (Mus musculus, read-out: ED50), 9 mg/kg; in experiment [3] (Mus musculus, read-out: ED50) it was 0.4 mg/kg.

Consider `CCC(=O)N(c1ccc(Cl)c(C)c1)C1CCCC1N(C)C` (stereo not drawn), for which the ED50 in experiment [1] (Mus musculus, read-out: ED50) turned out to be 10 mg/kg; in experiment [2] (Mus musculus, read-out: ED50) it was 2 mg/kg; in experiment [3] (Mus musculus, read-out: ED50), 2 mg/kg.

`CCC(=O)N(c1ccc(C)cc1)C1CCCC1N(C)C` (stereo in doubt; 24): the ED50 came out at 10 mg/kg in experiment [1], 10 mg/kg in experiment [2] and 30 mg/kg in experiment [3].

Consider `CCC(=O)N(c1cccc(C(F)(F)F)c1)C1CCCC1N(C)C` (stereo not drawn), for which the ED50 in experiment [1] (Mus musculus, read-out: ED50) amounted to 0.9 mg/kg; in experiment [2] (Mus musculus, read-out: ED50) it was 0.2 mg/kg; in experiment [3] (Mus musculus, read-out: ED50), 0.3 mg/kg.

For `CCC(=O)N(c1c(F)c(F)c(F)c(F)c1F)C1CCCC1N(C)C` (stereo not drawn), the ED50 in experiment [1] (Mus musculus, read-out: ED50) was greater than 50 mg/kg; in experiment [2] (Mus musculus, read-out: ED50) it was greater than 50 mg/kg; in experiment [3] (Mus musculus, read-out: ED50) it was greater than 50 mg/kg.

On to `CCC(=O)N(c1cccc(C)c1)C1CCCCC1N(C)C` (stereo not drawn), for which the ED50 was greater than 50 mg/kg in experiment [1] (Mus musculus, read-out: ED50); 15 mg/kg in experiment [2] (Mus musculus, read-out: ED50); greater than 50 mg/kg in experiment [3] (Mus musculus, read-out: ED50).

Regarding `CCC(=O)N(c1ccc(C)cc1)C1CCCCC1N(C)C` (stereo not drawn), the 50% effective dose (ED50) was greater than 50 mg/kg in experiment [1] (Mus musculus, read-out: ED50); greater than 50 mg/kg in experiment [2] (Mus musculus, read-out: ED50); greater than 50 mg/kg in experiment [3] (Mus musculus, read-out: ED50).

For `CCC(=O)N(c1cccc(Br)c1)C1CCCC1N(C)C` (stereo not drawn), the median effective dose (ED50) in experiment [1] (Mus musculus, read-out: ED50) is 2 mg/kg; in experiment [2] (Mus musculus, read-out: ED50), 0.1 mg/kg; in experiment [3] (Mus musculus, read-out: ED50), 0.1 mg/kg.

Consider `CN(C)C1CCCC1N(C=O)c1ccc(Cl)c(Cl)c1` (stereo not drawn), for which the ED50 in experiment [1] (Mus musculus, read-out: ED50) is greater than 50 mg/kg; in experiment [2] (Mus musculus, read-out: ED50), 40 mg/kg; in experiment [3] (Mus musculus, read-out: ED50) it was 9 mg/kg.

With `CC(=O)N(c1ccc(Cl)c(Cl)c1)C1CCCC1N(C)C` (stereo not drawn), the ED50 was found to be 20 mg/kg in experiment [1] (Mus musculus, read-out: ED50); 10 mg/kg in experiment [2] (Mus musculus, read-out: ED50); 9 mg/kg in experiment [3] (Mus musculus, read-out: ED50).

For `CCC(=O)N(c1cc(Cl)cc(Cl)c1)C1CCCC1N(C)C` (stereo not drawn), the 50% effective dose (ED50) was 30 mg/kg in experiment [1] (Mus musculus, read-out: ED50); 5 mg/kg in experiment [2] (Mus musculus, read-out: ED50); 0.9 mg/kg in experiment [3] (Mus musculus, read-out: ED50).

`CCC(=O)N(c1cccc(OC)c1)C1CCCC1N(C)C` (stereo not drawn): the ED50 in experiment [1] (Mus musculus, read-out: ED50) stood at 4 mg/kg; in experiment [2] (Mus musculus, read-out: ED50), 4 mg/kg; in experiment [3] (Mus musculus, read-out: ED50), 0.8 mg/kg.

As to `CCC(=O)N(c1ccc(Br)c(Br)c1)C1CCCC1N(C)C` (stereo not drawn), the ED50 in experiment [1] (Mus musculus, read-out: ED50) was 0.5 mg/kg; in experiment [2] (Mus musculus, read-out: ED50), 0.2 mg/kg; in experiment [3] (Mus musculus, read-out: ED50), 0.1 mg/kg.

For the compound `CCC(=O)N(c1ccc(C(=O)OC)cc1)C1CCCC1N(C)C` (stereo not drawn), the ED50 in experiment [1] (Mus musculus, read-out: ED50) was greater than 50 mg/kg; in experiment [2] (Mus musculus, read-out: ED50) it was greater than 50 mg/kg; in experiment [3] (Mus musculus, read-out: ED50), greater than 50 mg/kg.

In the case of `CCC(=O)N(c1cc(Cl)c(Cl)c(Cl)c1)C1CCCC1N(C)C` (stereo not drawn), the ED50 came out at 40 mg/kg in experiment [1] (Mus musculus, read-out: ED50); 40 mg/kg in experiment [2] (Mus musculus, read-out: ED50); 4 mg/kg in experiment [3] (Mus musculus, read-out: ED50).

As for `CCC(=O)N(c1ccc(Cl)cc1)C1CCCCC1N(C)C` (stereo not drawn), the median effective dose (ED50) in experiment [1] (Mus musculus, read-out: ED50) came to 14 mg/kg; in experiment [2] (Mus musculus, read-out: ED50) it was 17 mg/kg; in experiment [3] (Mus musculus, read-out: ED50), 35 mg/kg.

`CN(C)CCCN1c2ccccc2CCc2ccccc21.Cl` [IMIPRAMINE HYDROCHLORIDE]: the ED50 stood at 1 mg/kg in experiment [1] (Mus musculus, read-out: ED50); 1 mg/kg in experiment [2] (Mus musculus, read-out: ED50); 4 mg/kg in experiment [3] (Mus musculus, read-out: ED50).

`CCC(=O)N(c1cccc(Cl)c1)C1CCCC1N(C)C` (stereo not drawn): the ED50 was 20 mg/kg in experiment [1] (Mus musculus, read-out: ED50); 0.2 mg/kg in experiment [2] (Mus musculus, read-out: ED50); 0.4 mg/kg in experiment [3] (Mus musculus, read-out: ED50).

`CN(C)C1CCCC1N(C(=O)C1CC1)c1ccc(Cl)c(Cl)c1` (stereo not drawn): the median effective dose (ED50) in experiment [1] (Mus musculus, read-out: ED50) worked out at 0.4 mg/kg; in experiment [2] (Mus musculus, read-out: ED50), 0.3 mg/kg; in experiment [3] (Mus musculus, read-out: ED50) it was 0.2 mg/kg.
